GalR3 antag: blocks the human galanin receptor 3 | inhibition, % at 3 µM | HEK293 GalR3-CNG cAMP membrane potential fluorescence; galR3 body fused to GalR1 C-terminus | AID 651719 | hit rate 0.44% among 360,000 | O60755;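 active means inhibition above the screen-wide average plus 3 SD, cut at about 13% in these data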;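 further: forskolin and galanin both at EC90 stimulate the cells; cAMP rise reported by CNG channel membrane potential dye signal; 0% = forskolin plus galanin with DMSO and 100% = forskolin alone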
NR2E3 ag-1: human photoreceptor-specific nuclear receptor agonism | CHO-S Gal4-NCOR/VP16-NR2E3 two-hybrid, luciferase | inhibition of corepressor binding, % at 3.98 µM | hit rate 0.35% among 360,000 | AID 602229;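 active means inhibition above the mean of all tested compounds plus 3 SD, cut at about 70% in these data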;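 further: 0% = DMSO with NR2E3 transfected cells and 100% = cells lacking NR2E3 construct; higher means lower luciferase signal from less NR2E3 corepressor binding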
Rev-erbA mod: modulates human Rev-erb alpha binding to DNA. P20393. Rev-erbα–FITC-DNA binding, fluorescence polarization, 90 min. activity, % at 10 µM. hit rate 0.79% among 370,000;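 active means activity above about 14%, limit read from the data; passing the limit was not always enough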;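 further: 0% = DMSO wells with 35 nM protein and 100% = DMSO wells with 750 nM protein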
Target sequence (P20393 whole entry, looked up): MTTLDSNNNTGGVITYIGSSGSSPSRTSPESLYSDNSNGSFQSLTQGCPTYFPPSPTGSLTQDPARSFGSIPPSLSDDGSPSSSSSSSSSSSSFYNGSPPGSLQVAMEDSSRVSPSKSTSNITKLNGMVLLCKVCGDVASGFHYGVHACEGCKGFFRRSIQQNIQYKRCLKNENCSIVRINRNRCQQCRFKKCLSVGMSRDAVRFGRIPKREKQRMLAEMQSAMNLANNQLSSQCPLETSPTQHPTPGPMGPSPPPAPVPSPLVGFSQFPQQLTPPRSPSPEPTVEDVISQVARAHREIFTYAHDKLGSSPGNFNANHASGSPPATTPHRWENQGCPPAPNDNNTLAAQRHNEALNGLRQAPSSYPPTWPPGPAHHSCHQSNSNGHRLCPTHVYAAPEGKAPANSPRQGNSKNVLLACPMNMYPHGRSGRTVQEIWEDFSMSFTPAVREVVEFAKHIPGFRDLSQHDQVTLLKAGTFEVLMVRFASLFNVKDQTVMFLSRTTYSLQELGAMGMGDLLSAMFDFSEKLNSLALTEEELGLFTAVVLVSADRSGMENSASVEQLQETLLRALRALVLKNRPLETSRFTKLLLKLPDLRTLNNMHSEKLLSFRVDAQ
NR2E3 ag-2: agonists of human nuclear receptor NR2E3; Q9Y5X4; GST-NR2E3/biotin-RetCOR TR-FRET, 1536-well; inhibition of corepressor binding, % at 4.78 µM; hit rate 0.12% among 320,000;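 active means percent inhibition above the cutoff of mean plus 3 SD of all tested compounds, set per screening campaign, cut at about 20% in these data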;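 further: 0% = DMSO wells and 100% = biotin wells as full block of FRET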
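Material: NR2E3–RetCOR corepressor complex | Quantity: 1.35 nM GST-tagged NR2E3 final | Schedule: 5 h at 4 °C | Replication: Singlicate compound wells | Reagent: RetCOR corepressor, biotinylated, 7 nM | Controls: Biotin wells as high control, 0.6% DMSO wells as low control | Signal: TR-FRET, Eu(K)-anti-GST donor, streptavidin-D2 acceptor, ex 340, em 617/671 nm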
PG9 Ab binder: binds the HIV-1 gp120 antibody PG9; TR-FRET gp120-PG9 antibody binding; inhibition, % at 6.7 µM; hit rate 0.43% among 360,000; in the data active means inhibition above about 8.5%
NR2E3 ag confirm: NR2E3 agonism confirmed in two-hybrid assay | shares compounds with NR2E3 ag-1 | CHO-S mammalian two-hybrid NR2E3-NCOR, luciferase luminescence | inhibition, % at 3.98 µM | hit rate 51% among 2,300;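 active means average inhibition above a cutoff equal to the mean inhibition of all tested compounds plus one SD, cut at about 70% in these data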;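 further: 0% = DMSO in NR2E3 cells and 100% = DMSO in cells lacking NR2E3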
GAL4-VP16 luc: GAL4-VP16 reporter inhibition in NR2E3 agonist counterscreen | shares compounds with NR2E3 ag-1 | CHO-S GAL4-VP16 luciferase reporter, luminescence | inhibition, % at 3.98 µM | hit rate 29% among 2,300;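 active means mean inhibition above a cutoff equal to the average over all tested compounds plus one standard deviation, cut at about 70% in these data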;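 further: luciferase from a UAS reporter driven by GAL4-VP16 transactivation; 0% = DMSO with VP16-transfected cells and 100% = DMSO with cells lacking VP16; higher means less reporter light so more repression of VP16 activity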
* = called active by the depositor; nt = no result shown. An excerpt weighted towards active compounds, which were near 1.8% of everything screened.

SMILES	GalR3 antag	NR2E3 ag-1	Rev-erbA mod	NR2E3 ag-2	PG9 Ab binder	NR2E3 ag confirm	GAL4-VP16 luc
COC(=O)C(=Cc1ccc(OCc2ccc([N+](=O)[O-])cc2)c(OC)c1)C(=O)OC	3	-67	-5	8	0	nt	nt
COC1=C(c2ccccc2)C(=O)c2ccccc2C1=O	-4	-24	-4	-4	-4	nt	nt
S=c1[nH]nc(-c2cc(-c3ccsc3)n[nH]2)n1-c1cccc2ccccc12	4	49	-3	2	2	18	-17
COc1cccc(C(=O)N[C@H](C(=O)N2CCC[C@H]2C(=O)NCCc2ccccc2Cl)C(C)C)c1	-5	nt	7	nt	0	nt	nt
COc1ccc(CNC(=O)c2sccc2-c2ccccc2)cc1OC	-1	58	0	0	0	28	30
Cc1cc(=S)nc(-c2ccccn2)[nH]1	0	76*	-7	1	-2	-6	-12
Cc1cc(C)nc(N2CCC(C(=O)N(C)CCc3ccccn3)CC2)n1	nt	nt	3	nt	nt	nt	nt
COc1cccc(-c2nnc3sc(-c4ccco4)nn23)c1	-6	-63	-2	2	-1	nt	nt
CCCC1CCC2(CC1)CCC2OC(=S)Nc1cccc(C(F)(F)F)c1 (centres undefined)	nt	nt	1	nt	nt	nt	nt
C=CCOC(=O)N[C@H](c1ccccc1)[C@H](C)/C=C/CC(=O)OC	nt	nt	0	nt	nt	nt	nt
Cc1cc(C(=O)COc2cccnc2[N+](=O)[O-])c(C)n1-c1ccccc1	0	71*	1	-1	-4	72*	54
CCn1nc(C)cc1C(=O)NC1CCCc2c1cnn2-c1ccc(C)c(C)c1 (centres undefined)	-7	58	6	-2	-1	55	40
Cc1ccc(S(=O)(=O)Nc2cnc3ccccc3c2)cc1	-6	49	0	1	3	44	41
Cc1c(C)c2cccnc2c2ncccc12	nt	79*	nt	0	nt	39	9
COCCNC(=O)[C@]1(C#N)CC(=O)N(C)[C@@H]1c1ccccc1	nt	nt	5	nt	nt	nt	nt
CSC(=Nc1ccccc1)N=C(SCc1ccccc1)N(C)C	13	86*	-1	nt	2	87*	53
CCNC(=S)NNC(=O)CSc1nnc(SCc2cccc3ccccc23)s1	nt	nt	-5	nt	nt	nt	nt
O=C(CCCN1C(=O)/C(=C/c2ccc3c(c2)OCO3)SC1=S)Nc1ccc(C(=O)O)cc1	1	51	1	2	-4	34	64
CCCC(CC)Sc1nc2c([nH]1)c(=S)n(C)c(=O)n2C (centres undefined)	-5	78*	-4	nt	-1	22	-11
COc1cc(OC)c(-n2cc(-c3ccc(OC)c(OC)c3)[nH]c2=S)cc1Cl	-12	-23	1	nt	-1	nt	nt
O=C(c1cncc(Br)c1)N1CCCc2ccccc21	0	74*	-1	-2	-1	-3	11
Cc1cc(C(=O)OCc2nnc(-c3ccccc3)o2)c(C)n1-c1ccccc1	-9	68	-1	-7	2	58	65
CC(C)C1Nc2c(O)cc(Cl)c([N+](=O)[O-])c2C2C=CCC21 (centres undefined)	-2	99*	1	nt	-4	100*	91*
Cc1c(C(=O)O)nn(-c2cccc(C(F)(F)F)c2)c(=O)c1C#N	-5	-20	2	0	0	nt	nt
C[C@H](O)[C@@H]1CN2CCc3c([nH]c4c(-c5ccc6c(c5)OCO6)cccc34)[C@@H]2C[C@@H]1N(C)C(=O)NC1CCCCC1	nt	nt	3	nt	nt	nt	nt
SMILES	GalR3 antag	NR2E3 ag-1	Rev-erbA mod	NR2E3 ag-2	PG9 Ab binder	NR2E3 ag confirm	GAL4-VP16 luc
Nc1nc(=S)c2ncn(C3OC(CO)C(O)C3O)c2[nH]1 (centres undefined)	-12	57	-22	4	0	37	5
Cc1ccccc1NC(=O)C[C@H]1CC[C@H]2[C@@H](COc3ccc(NC(=O)Nc4ccccc4)cc3C(=O)N2C)O1	nt	nt	5	nt	nt	nt	nt
O=C(CCC(=O)N1CCN(c2ccc(Cl)c(Cl)c2)CC1)c1ccccc1	-2	91*	3	1	-1	96*	76*
CC(Oc1ccc(Br)cc1)C(=O)Nc1nc(-c2ccccn2)cs1 (centres undefined)	-2	76*	-3	-3	-1	19	13
O=C(C1=C(O)C(=O)N(CCN2CCOCC2)C1c1cccc([N+](=O)[O-])c1)c1cc2ccccc2o1 (centres undefined)	-5	1	-7	nt	-1	nt	nt
COC(=O)C1CN(Cc2ccc(Cl)cc2)CCS(=O)(=O)N1Cc1cn(Cc2ccc(F)cc2)nn1 (centres undefined)	nt	nt	4	nt	nt	nt	nt
COc1cnc(-c2ccccn2)nc1Oc1ccccc1	2	59	1	2	0	22	-20
O=C(CSc1ccc(-c2ccc(F)cc2)nn1)N1CCCc2ccccc21	-8	58	-2	1	0	-7	-26
Clc1ccccc1OCc1nn2c(-c3ccncc3)nnc2s1	1	9	4	6	1	nt	nt
N#Cc1c(C(F)(F)F)cc(-c2ccc(Cl)cc2)[nH]c1=O	-4	3	-1	5	-1	nt	nt
O=C(Nc1ccc(C(O)(C(F)(F)F)C(F)(F)F)cc1)c1ccc(F)cc1Cl	nt	nt	-6	nt	nt	nt	nt
COc1ccccc1CCn1cnc(-c2ccc(F)cc2)c1CC(C)C	-5	nt	1	nt	0	nt	nt
Cc1nn(-c2ccccc2)c(C)c1/C=N\NC(=O)CSc1nc2ccccc2n1Cc1ccc(Cl)cc1	nt	nt	-1	nt	nt	nt	nt
CCN(CC)C(=O)CSc1nnc(-c2cccs2)o1	nt	nt	-3	nt	nt	nt	nt
CC(C)NC(=O)NC1CCN(CC(=O)Nc2ccc3c(c2)OCCO3)CC1	nt	nt	-9	nt	nt	nt	nt
O=c1[nH]cnc2c1nnn2C1OC(CO)C(O)C1O (centres undefined)	-6	49	11	nt	-1	-40	26
O=C(OCC#CCSc1nnc(-c2cccc3ccccc23)o1)c1ccc(OC(F)(F)F)cc1	nt	nt	4	nt	nt	nt	nt
Cc1ccccc1COC(=O)c1cc([N+](=O)[O-])ccc1N1CCOCC1	2	-3	2	1	1	nt	nt
N#Cc1ccc2nc(-c3ccc(CN4CCC(c5nc6ccccc6[nH]5)CC4)cc3)c(-c3ccccc3)nc2c1	-1	nt	-8	nt	-2	nt	nt
COc1ccc(/C=C2/SC(=S)N(CCCC(=O)Nc3cccc(O)c3)C2=O)cc1	-7	61	-4	2	-2	1	60

Compound activity as filed in PubChem.
